From paper PMC6106105 (Journal of the Endocrine Society, 2018)
Like-named read-outs stand apart in the source and are kept apart here. Numbered stars: 1 amine (or outer) side, 2 acyl side, 3 side chain; on linkers, the order of the positions; unused ones are H or OH. Square brackets hold non-standard residues; d marks the D form. Side chains are listed from the residue outwards. Peptide text beside a SMILES is read from it. * marks the point of attachment. Ethylenediamine = C(CN[*:2])N[*:1]; Hyp = O=C(O)[C@@H]1C[C@@H](O)CN1; Phg = N[C@H](C(=O)O)c1ccccc1; CO = O=C([*:1])[*:2]; Bn = c1ccc(C*)cc1

Tests used:
[1] = biological target: T1, rat Sstr2A (Rattus norvegicus, UniProt P30680); experiment: Membrane potential; format: cell-based; conditions: read-out: Hyperpolarization Emax
[2] = tested on: GH4C1 cells; experiment: Membrane potential; format: cell-based, rat; conditions: for hyperpolarization response (agonist, in words): 100 nM (Fig. 3A)
In short: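 Rat GH4C1 cells grown in F12 with 12.5% horse serum and 2.5% FBS, plated 150,000/well on poly-D-ornithine. Loaded 30 min with FLIPR Membrane Potential blue dye in HEPES-buffered saline, pH 7.4, then equilibrated 15 min at 37°C. After 30 s baseline, agonist was added and fluorescence read for 180 s (ex 530/em 565 nm). Output was F1/F0 minus control trace, averaged over three wells.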

[3] = biological target: T1, rat Sstr2A; experiment: Sstr2A receptor internalization, cell surface ELISA in GH12C1-Sstr2A cells; format: cell-based; conditions: for Emax: read-out: Internalization Emax
[4] = biological target: T1, rat Sstr2A; format: cell-based; conditions: for Emax: read-out: cAMP Emax

T1 sequence (P30680 whole entry): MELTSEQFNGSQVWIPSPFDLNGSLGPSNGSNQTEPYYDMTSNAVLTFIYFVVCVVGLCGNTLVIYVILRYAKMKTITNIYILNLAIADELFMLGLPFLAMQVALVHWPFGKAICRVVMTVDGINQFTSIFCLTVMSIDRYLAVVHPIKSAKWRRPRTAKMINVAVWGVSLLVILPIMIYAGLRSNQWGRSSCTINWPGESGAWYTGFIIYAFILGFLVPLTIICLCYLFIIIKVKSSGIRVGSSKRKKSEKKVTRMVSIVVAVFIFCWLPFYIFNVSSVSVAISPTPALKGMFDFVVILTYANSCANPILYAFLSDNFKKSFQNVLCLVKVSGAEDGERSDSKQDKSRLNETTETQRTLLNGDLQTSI

| Compound | Emax at 0.1 µM [1] [%] | Emax [3] [%] | Emax [4] [%] | hyperpolarization response (agonist, in words) [2] | also measured |
| --- | --- | --- | --- | --- | --- |
| C[C@@H](O)[C@@H]1NC(=O)[C@H](CCCCN)NC(=O)[C@@H](Cc2c[nH]c3ccccc23)NC(=O)[C@H](Cc2ccccc2)NC(=O)[C@@H](NC(=O)[C@H](N)Cc2ccccc2)CSSC[C@@H](C(=O)N[C@H](CO)[C@@H](C)O)NC1=O [Octreotide, octreotide] | 107 | 100 | 100 | equivalent to that of SS14 |  |
| Des-AA^1,2,5-[DTrp^8,IAmp^9,^125ITyr^11]-Cbm-SRIF [Rivier #27] |  |  |  | largely ineffective |  |
| H-p-Chloro-Phe-D-Cys-β-(3-pyridyl)-Ala-D-Trp-Lys-tBu-Gly-Cys-2-Nal-NH2 trifluoroacetate salt [PRL-2915] |  |  |  |  | effect on hyperpolarization response produced by SS14 ([2]; PRL-2915 (1 µM), SS14 (1 µM), 15 minutes pretreatment): eliminated most of the hyperpolarization response |

Now from value to compound, other results behind:

| Emax at 0.1 µM [1] [%] | Emax [3] [%] | Emax [4] [%] | Compound | hyperpolarization response (agonist, in words) [2] | also measured |
| --- | --- | --- | --- | --- | --- |
|  | 5 | 100 | NCCCC[C@@H]1NC(=O)[C@@H](Cc2c[nH]c3ccccc23)NC(=O)[C@H](c2ccccc2)NC(=O)[C@@H]2C[C@@H](OC(=O)NCCN)CN2C(=O)[C@H](Cc2ccccc2)NC(=O)[C@H](Cc2ccc(OCc3ccccc3)cc2)NC1=O [SOM230, pasireotide diaspartate] (cyclo([Hyp]([CO-Ethylenediamine])[Phg][dW]KY(Bn)F); ring closure inferred) |  | Emax at 1 µM [1]: 5%; Kd [3]: 243 ± 63 nM; shift in SS14 potency for receptor internalization after SOM230 pretreatment (Schild-plot analysis) ([3]; SOM230 2 µM, 5-minute pretreatment, kept present throughout): 8.7 fold; EC50 [4]: 58 ± 7 nM |
| 100 | 100 | 100 | C[C@H](N)C(=O)NCC(=O)N[C@H]1CSSC[C@@H](C(=O)O)NC(=O)[C@H](CO)NC(=O)[C@H]([C@@H](C)O)NC(=O)[C@H](Cc2ccccc2)NC(=O)[C@H]([C@@H](C)O)NC(=O)[C@H](CCCCN)NC(=O)[C@H](Cc2c[nH]c3ccccc23)NC(=O)[C@H](Cc2ccccc2)NC(=O)[C@H](Cc2ccccc2)NC(=O)[C@H](CC(N)=O)NC(=O)[C@H](CCCCN)NC1=O [SS14, Somatostatin] |  |  |
